# Laboratory results taken from article PMC7114156 (Antiviral Research, 2009).
# “And” between values parts separate entries of the source, which are not always exact repeats. Equal entries are not always repeated. “Also recorded” adds a separate entry of the source.
# Key:
# adenovirus type 5 = test: Adenovirus assay: adenovirus-5 replication in HFF cells, viral DNA by qPCR; assay type: cell-based; conditions: Ad5 in HFF cells, MOI 3, 72 h
# [1] = Growth of uninfected HFF cells; assay type: cell-based, human; conditions: human, HFF cells (fibroblasts)
# HFF cells = test: Growth of uninfected HFF cells; assay type: cell-based, human
# Vero cells = test: Growth of uninfected Vero cells, MTS; assay type: cell-based, African Green monkey
# Procedure, shortened: (§1)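 Cells were plated in 96-well plates in medium holding serial dilutions of test compound, 1 nM to 10 μM, with DMSO ≤1% (v/v) final. Growth was read by MTS after 72 h at 37 °C: 2 h with reagent plus phenazine methosulfate, then A490. K and Imax came from a fit to a modified Hill equation. Vero cells are African Green monkey.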
# HSV-1 = HSV-1 infection in Vero cells; assay type: cell-based
# B-LCL 5/2/1 = test: Growth of B-LCL 5/2/1; assay type: cell-based, human
# CIN612 cells = test: Growth of CIN612 cells, MTS; assay type: cell-based, human
# HPV-16 = test: HPV DNA by qPCR in HKC/HPV16 cells; assay type: cell-based
# human keratinocyte (HKC) = test: Growth of uninfected human keratinocytes; assay type: cell-based; conditions: 4 days
# Procedure, shortened: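 W12-20850 cells were seeded at 7.5 × 10^3 cells/well into 96-well plates containing test compound, 100 to 0.001 μM. Plates were held 4 days at 37 °C, 5% CO2. Growth was read by MTS (A490), and HPV16 DNA was then measured from the same cells. Uninfected human keratinocytes were run in parallel and read by MTS.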
# Namalwa = test: Growth of Namalwa; assay type: cell-based, human; conditions: 72 h
# Procedure, shortened: (§2)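 Cell lines carrying integrated viral genomes were plated in 96-well plates in medium with test compound. Growth was read by ATP luminescence (CellTiter-Glo) for HEK293 and WI38 VA13, and by MTS reduction (A490 after 2 h at 37 °C) for Namalwa, W12 20861, SiHa, Caski and HeLa. K and Imax came from a fit to a modified Hill equation.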
# W12 20861 = test: Growth of W12 20861; assay type: cell-based, human; conditions: 72 h
# Procedure, shortened: as §2
# HeLa = test: Growth of HeLa; assay type: cell-based, human; conditions: 72 h
# Procedure, shortened: as §2
# Huh7 = test: Growth of Huh7, MTS; assay type: cell-based, human
# Procedure, shortened: as §1
# Molt4 = test: Growth of Molt4, MTS; assay type: cell-based, human
# Procedure, shortened: as §1
# [2] = Growth of activated PBMC, MTS; assay type: cell-based; conditions: human, activated PBMCs
# Procedure, shortened: (§3)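 Primary cells were plated in 96-well plates with serial dilutions of test compound, 3 nM to 100 μM, for 72 h at 37 °C. Read-out was CTG for resting B and CD4 T cells and MTS for PBMC, WI38 and HUVEC. Purity was 90–95% for B cells and 97% for CD4 cells. Activated PBMCs were stimulated with phytohemagglutinin plus IL2.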
# [3] = Growth of resting B cells, CTG; assay type: cell-based; conditions: human
# Procedure, shortened: as §3
# [4] = Growth of WI38 fibroblasts, MTS; assay type: cell-based; conditions: human
# Procedure, shortened: as §3
# [5] = Growth of HUVEC endothelial cells, MTS; assay type: cell-based; conditions: human
# Procedure, shortened: as §3
# [6] = Bone marrow toxicity assay, granulocyte/macrophage progenitors; assay type: cell-based; conditions: human, granulocyte/macrophage bone marrow progenitor cells
# IM9 cells = test: Apoptosis assay; assay type: cell-based, human; conditions: IM9, 20 h exposure
# Procedure, shortened: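 Apoptosis read as cytoplasmic histone-associated DNA fragments with a Cell Death Detection ELISA kit. Exposure was 20 h for IM9 and MT4 and 40 h for W12 and U937. A405 was read kinetically at 30 °C, and the rate per hour came from linear regression of the linear portion. A Fas-activating antibody was the positive control.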
# IFIT1 promoter = test: Luciferase assay, luciferase under control of the IFIT1 promoter in HEK293 cells; assay type: cell-based, human; conditions: 10 and 30 nM, over a 48-h period
# primary cells = test: Growth of primary cells; assay type: cell-based, human; conditions: at concentrations below 1 μM
# [7] = Homo sapiens, read-out: K, Growth, MTS
smiles,measurement,setting,value
"O=C(N[C@@H]1CCCc2c1[nH]c1ccc(Cl)cc21)c1ccccn1 [GSK983, N-[(1R)-6-Chloro-2,3,4,9-tetrahydro-1H-carbazol-1-yl]-2-pyridinecarboxamide]","Imax, viral DNA by qPCR",adenovirus type 5,100%
same,CC50 at 72 h,[1],55 µM
same,"K, uninfected host cell growth, MTS","HFF cells; HFF, this experiment (Fig. 2), K ∼ CC50","35,500 nM"
same,"Growth of the uninfected HFF, as measured by MTS",HFF cells; at concentrations below one micromolar,not inhibited
same,Outcome of growth inhibition over time,Vero cells; data not shown,cytostasis
same,"Imax, uninfected host cell growth, MTS",Vero cells; data of Fig. 3,37%
same,"Imax, Growth, MTS","Vero cells; kidney epithelial, 72 h, 4 titrations",43 ± 1%
same,Susceptibility of HSV-1,HSV-1; at concentrations below 1 μM,not susceptible
same,Inhibition of HSV-1 infection in Vero cells,HSV-1; concentration range 1 nM to 100 μM,50% inhibition in the micromolar range
same,Selectivity index,B-LCL 5/2/1; B-LCL 5/2/1 (EBV) vs activated B cell,>700 ± 15
same,"Imax, cell line growth","B-LCL 5/2/1; B-LCL 5/2/1 (EBV), CTG, 72 h",93 ± 1%
same,EC50,"B-LCL 5/2/1; Homo sapiens, 72 h, read-out: K, cell line growth",0.014 ± 0.0003 µM
same,"Imax, Growth, MTS",CIN612 cells; CIN612,70 ± 1%
same,EC50,CIN612 cells; [7],0.0028 ± 0.0001 µM
same,"Imax, HPV DNA, qPCR","HPV-16; HKC/HPV16, HPV type 16",89 ± 2%
same,Selectivity index,HPV-16; HPV DNA qPCR in HKC/HPV16 vs HKC,"18,000 ± 5,600"
same,EC50,"HPV-16; Human papillomavirus 16, read-out: K, HPV DNA, qPCR",0.0022 ± 0.0002 µM
same,"Imax, Growth, MTS",human keratinocyte (HKC),∼100%
same,"K, Growth, MTS",human keratinocyte (HKC),"40,000 ± 11,800 nM"
same,EC50,Namalwa; [7],0.01 ± 0.002 µM
same,"Imax, Growth, MTS","Namalwa; Namalwa, EBV integrated",66% and 66 ± 2.5%
same,EC50,W12 20861; [7],0.025 ± 0.009 µM
same,"Imax, Growth, MTS","W12 20861; W12 20861, HPV16 integrated",35 ± 2.8%
same,"Imax, Growth, MTS",HeLa; HPV 18 integrated,50 ± 0.8%
same,EC50,HeLa; [7],0.02 ± 0.002 µM
same,EC50,"Huh7; Homo sapiens, Huh-7, 72 h, read-out: K, growth, MTS",0.041 ± 0.01 µM
same,"Imax, Growth, MTS","Huh7; Huh7, liver epithelial, 72 h",26 ± 1%
same,EC50,"Molt4; Homo sapiens, MOLT-4, 72 h, read-out: K, growth, MTS",0.013 ± 0.0013 µM
same,"Imax, Growth, MTS","Molt4; Molt4, T lymphoblast, 72 h",85 ± 2%
same,CC50 at 72 h,[2],224 µM
same,CC50 at 72 h,[3],> 10 µM
same,CC50 at 72 h,[4],90 µM
same,CC50 at 72 h,[5],> 10 µM
same,CC50,[6],160 µM
same,Apoptosis,IM9 cells,induced apoptosis
same,Induction of luciferase under control of the IFIT1 promoter,IFIT1 promoter,Strong induction
same,Inhibition of growth of primary cell types,primary cells,None of the primary cell types tested was significantly inhibited; also recorded: does not impact the growth
